The list is not random: actives were taken first. Their share in the collection is about 4.1%.
MC4R antag cAMP: MC4R antagonists of cAMP signaling, primary screen, cell-based, TR-FRET, antagonist arm of biased-ligand search. inhibition, % at 6.5 µM. MC4R-expressing cells, MTII-stimulated cAMP, LANCE TR-FRET. AID 540295, 2011. 0.48% of 360,000 active;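 active = inhibition above its plate's cutoff, the mean of tested wells on that plate plus 3 SD, cut at about 29% in these data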
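Test system: U2OS cells stably expressing human melanocortin 4 receptor (MC4R); also added: Melanotan II challenge; compound: 6.5 µM single dose; timing: 30-min compound preincubation, 1-h Melanotan II challenge, 1-h detection, room temperature; signal: Eu-cAMP/anti-cAMP TR-FRET, emission 671 nm; repeats: one well per compound, no replicates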
SMARCA2 activ: SMARCA2 (BRM) function activators, primary screen, cell-based, luminescence, high throughput | MG213 cells, MMTV-luciferase reporter, dexamethasone, overnight | activation, % at 9.1 µM | 1% of 370,000 active | AID 652017, 2013; in the data active = activation above about 7.8%
ATG4B inh: ATG4B protease inhibitors, primary screen, biochemical, fluorescence, uHTS | ATG4B cleavage of LC3-PLA2, NBD-HPC fluorescence, 1 h | 0.51% of 340,000 active | inhibition, % at 8.33 µM | Cysteine protease ATG4B (Homo sapiens), Q9Y4P1; in the data active = inhibition above about 40%
Target sequence (Q9Y4P1 whole entry, looked up): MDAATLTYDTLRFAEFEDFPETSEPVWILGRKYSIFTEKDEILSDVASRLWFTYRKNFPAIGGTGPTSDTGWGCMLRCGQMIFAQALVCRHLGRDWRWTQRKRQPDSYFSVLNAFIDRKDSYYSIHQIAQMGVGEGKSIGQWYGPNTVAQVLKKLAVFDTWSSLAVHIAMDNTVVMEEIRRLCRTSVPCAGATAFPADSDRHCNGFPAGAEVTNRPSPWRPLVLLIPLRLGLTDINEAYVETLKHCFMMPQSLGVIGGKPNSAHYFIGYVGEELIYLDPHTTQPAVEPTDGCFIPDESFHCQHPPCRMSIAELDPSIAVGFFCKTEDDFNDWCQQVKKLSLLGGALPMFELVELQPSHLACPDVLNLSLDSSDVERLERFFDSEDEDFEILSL
MC4R ag barr: MC4R agonists recruiting beta-arrestin, primary screen, cell-based, luminescence, agonist arm of biased-ligand search; activation, % at 8.9 µM; Melanocortin receptor 4 (Homo sapiens), P32245; AID 540308, 2011; 0.98% of 360,000 active; U2OS MC4R beta-arrestin complementation; percent of melanotan II response, DMSO zero;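 active = activation above a per-plate cutoff, the mean activation of sample wells on that plate plus 3 SD, cut at about 8% in these data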
MPTP block: mitochondrial permeability transition pore inhibitors, primary screen, biochemical, isolated mouse mitochondria, absorbance. Ca2+ swelling absorbance, 30 min. inhibition, % at 10 µM. 1.4% of 360,000 active;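 active = inhibition of 50% or more, scaled per plate between neutral and stimulator controls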
MC4R barr conf: MC4R beta-arrestin agonists, retest, confirmation, cell-based, luminescence, U2OS; shares compounds with MC4R ag barr; U2OS MC4R beta-arrestin recruitment; scaled DMSO 0%, Melanotan II 100%; activation, % at 8.9 µM; 31% of 2,400 active; AID 602192, 2012;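 active = mean activation across replicates above the hit cutoff set in the earlier primary screen, cut at about 8% in these data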
MOR DOR agonist: agonists of MOR-DOR heterodimerization, counter-screen for MC4R biased agonist project, cell-based, luminescence; 5.8% of 2,400 active; U2OS PathHunter beta-arrestin, beta-gal luminescence; percent of deltorphin B response, DMSO zero; shares compounds with MC4R ag barr; activation, % at 9.2 µM;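 active = mean activation across replicates exceeds the hit threshold derived in the earlier primary screen, cut at about 18% in these data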
Rh123 counter: fluorescence retest of MPTP screen hits in isolated mitochondria, single concentration | inhibition, % at 10 µM | membrane potential, Rhodamine 123 fluorescence | shares compounds with MPTP block | 78% of 5,000 active; in the data active = inhibition above about 22%
MPTP abs DR: mitochondrial permeability transition pore inhibitors, dose response, biochemical, absorbance, uHTS hits | shares compounds with MPTP block | isolated mitochondria swelling | IC50, µM | 58% of 780 active | AID 651561, 2012; in the data active = IC50 below about 20 µM
MPTP cs DR: fluorescent counter-screen in isolated mitochondria, dose response, counter-screen for MPTP inhibitor project, biochemical, fluorescence, uHTS hits. IC50, µM. isolated mitochondria counterscreen, fluorescence read-out. shares compounds with MPTP block. 49% of 780 active; in the data active = IC50 below about 80 µM
Numbers stand for hits; - = inactive; . = no result shown; ! = not confirmed by another sample.

SMILES	MC4R antag cAMP	SMARCA2 activ	ATG4B inh	MC4R ag barr	MPTP block	MC4R barr conf	MOR DOR agonist	Rh123 counter	others
Cc1ccc(-c2csc(NC(=O)CSc3nnc4c(n3)[nH]c3ccccc34)n2)cc1	-	-	-	16	88	-	-	56
FC(F)(F)c1ccccc1CN1CCCc2nc(-c3ccc(Br)cc3)ccc21	.	-	.	.	.	.	.	.
CCN1/C(=C/c2ccc3cc(C)ccc3[n+]2CC)Sc2cc(C)c(C)cc21	-	-	-	29	106	79	-	93
Fc1ccc(-c2nnn(Cc3ccc(F)cc3Cl)n2)cc1	-	-	-	-	-	.	.	.
Cc1ccc(C)c(OCC(=O)Nc2nonc2NC(=O)COc2cc(C)ccc2C)c1	-	-	-	19	90	-	-	84
COc1cccc(CO[C@H]2C=C[C@@H](c3ccccc3)O[C@@H]2CO)c1	.	-	.	.	.	.	.	.
O=C1OC(c2ccccc2)(c2cc(Br)ccc2O)c2ccccc21 (centres undefined)	-	-	-	21	76	20	-	97
COC(=O)[C@]12C[C@H](CC(=O)N3CCN(C(=O)C4CC4)CC3)C(=O)N(Cc3ccc(Cl)cc3Cl)C1=C[C@H](C1CCCC1)O[C@@H]2C	.	-	.	.	.	.	.	.
O=[N+]([O-])c1ccc(OCC(O)CN(C2CCCCC2)C2CCCCC2)cc1 (centres undefined)	-	-	-	-	-	.	.	.
CCCCCCCCCCOC(=O)Cn1c(COc2ccccc2OC)[n+](C)c2ccccc21	-	-	-	19	53	16	29	95
C#CCN1CC(N(C)CCOC(=O)CCCc2ccccc2)CS1(=O)=O (centres undefined)	.	-	.	.	.	.	.	.
CC1(C)Oc2ccc(C(=O)N3CCCC3)cc2NC1=O	.	-	.	.	.	.	.	.
COc1ccc2nc(C)cc(SCC(=O)N/N=C/c3cccc4ccccc34)c2c1	-	-	-	19	128	-	-	-	MPTP abs DR=-;MPTP cs DR=-
Cn1nc(-c2ccccc2)cc1NC(=O)Nc1ccc(C(C)(C)C)cc1	-	-	-	12	70	-	-	74
CN1OC[C@@H]2CN[C@H](c3ccc(N4CCCCC4)cc3)C[C@@H]21	.	-	.	.	.	.	.	.
O=C(Nc1ccccc1)Nc1nnc(CSCc2ccccc2Cl)s1	-	-	-	11	90	-	-	92
C=CCN1[C@H](Cc2ccccc2)COc2cc(N3CCSCC3)ccc2S1(=O)=O	.	-	.	.	.	.	.	.
O=C(Nc1ccccc1)Nc1cc(OCC(F)(F)F)cc(OCC(F)(F)F)c1	-	-	-	10	77	-	-	63
C=CCN1[C@H](C)[C@H](c2ccccc2)Oc2cc(Br)ccc2S1(=O)=O	.	-	.	.	.	.	.	.
O=c1c2ccccc2n(Cc2ccccc2)n1[C@@H](Cc1ccccc1)Cn1cc(C2CCCC2)nn1	.	-	.	.	.	.	.	.
CCN(CC)c1ccc(C(=O)N/N=C(\C)c2ccc(O)cc2)cc1	-	-	-	-	-	.	.	.
COc1cc(C)c(CN2CCC(Oc3ccc(C(=O)N4CCCC4)cc3)CC2)cc1C	-	-	-	-	-	.	.	.
COc1ccc(OC)c(S(=O)(=O)N2CCCCC2C(=O)N2CCCN(C)CC2)c1 (centres undefined)	.	-	.	.	.	.	.	.
Cc1cc(/C=N/n2cnnc2)c(C)n1-c1ccc(OCc2ccc(Cl)cc2Cl)cc1	-	.	-	14	108	-	-	101
CC(=O)c1c(C)[nH]c(C(=O)Nc2ccc(C)c(S(=O)(=O)N(C)C)c2)c1C	-	-	-	-	-	.	.	.
SMILES	MC4R antag cAMP	SMARCA2 activ	ATG4B inh	MC4R ag barr	MPTP block	MC4R barr conf	MOR DOR agonist	Rh123 counter	others
CCCCCCc1cc2cc(S(=O)(=O)c3ccc(C)cc3)c(=O)oc2cc1O	-	-	-	22	99	9.6	-	78
FC(F)Sc1ccc(NC(=S)NC(c2ccccc2)c2ccccc2)cc1	-	-	-	9.6	98	-	-	63
COc1ccc(NC(=O)CCOc2ccccc2)cc1	-	-	-	-	-	.	.	.
CCCCCCCCCCS(=O)(=O)N/N=C/c1ccc([N+](=O)[O-])cc1	-	-	-	13	85	-	-	62
CCOC(=O)CC(=O)CSc1nc2ccccc2c(=O)n1-c1ccc(C(=O)N2CCOCC2)cc1	-	-	-	-	-	.	.	.
CCOC(=O)[C@]12CCCC=C1N(Cc1ccc(OC)cc1)C(=O)[C@@H]2CC(=O)NCc1cccc2ccccc12	.	-	.	.	.	.	.	.
O=C(NC1CCCCN(Cc2cccc(Cl)c2)C1=O)c1ccc(F)c(F)c1 (centres undefined)	.	-	.	.	.	.	.	.
O=C(/C=C/c1ccc(Cl)c([N+](=O)[O-])c1)Nc1ccc(N2CCCC2)c(Cl)c1	-	-	-	11	76	-	-	40
C#CCNC(=O)C[C@@H]1C(=O)N2CCCC3=C2[C@@]1(C(=O)OC)CCCC3	.	-	.	.	.	.	.	.
CCN1CCN(c2cc(-c3ccccc3)nc3cc(-c4cccc(F)c4)nn23)CC1	-	-	-	12	99	-	-	-	MPTP abs DR=11;MPTP cs DR=-
CCOc1cccc(-c2nnc3n2N=C(c2ccc(OC)cc2)CS3)c1	.	-	.	.	.	.	.	.
O=S1(=O)N[C@@H](Cc2ccccc2)COc2cccc(N3CCCC3)c21	.	-	.	.	.	.	.	.
COc1ccc(C2C(=O)c3ccccc3C2=Nc2ccc(Br)cc2)cc1 (centres undefined)	-	-	-	26	90	11	-	50
CCN1CCN(Cc2ccc(NC(=O)c3ccc(C)c(NC(=O)C(=O)c4c[nH]c5ccccc45)c3)cc2C(F)(F)F)CC1	-	-	-	22	94!	21	-	-
O=C(CCc1ccccc1)N/N=C/c1cc(Br)ccc1O	-	-	-	15	91	-	-	80
COc1ccc(/C(C)=N/Nc2ncc(Cl)cc2Cl)c(O)c1	-	-	-	13	73	-	-	73

Source: PubChem BioAssay
